In brackets after ≈: the same amount, converted by molar mass.
Tests used:
Format in all cases: functional
Staphylococcus aureus [1] = assay: Ratio of MIC for kanamycin-resistant Staphylococcus aureus harboring mutations in FusE gene to MIC for wild type kanamycin-susceptible Staphylococcus aureus AH001
Staphylococcus aureus [2] = assay: Antibacterial activity against fusidic acid-resistant Staphylococcus aureus AH194 harboring Pro404Leu mutation in fusA gene after 18 to 24 hrs by Etest strip assay
Procedure, shortened: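 Mutants of lab strain 8325-4 were selected on LA with FA 2 μg/ml for 48 h at 37°C and purified on selective medium. For the MIC, one colony was suspended in 0.9% NaCl to 0.5 McFarland and swabbed onto Mueller-Hinton agar. An Etest strip was applied and plates were incubated at 37°C for 18–24 h until the lawn was evident.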

Staphylococcus aureus [3] = assay: Antibacterial activity against kanamycin-resistant Staphylococcus aureus AH364 (SCV-36) harboring Asp434Asn mutation in fusA gene after 18 to 24 hrs by Etest strip assay
Procedure, shortened: (§1)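 SCVs of a Rifr 8325-4 derivative were selected on LA with KAN at 8, 16 or 24 μg/ml for 48 h at 37°C. They were purified at the same KAN level and screened on LA plus FA 1 μg/ml.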

Staphylococcus aureus [4] = assay: Antibacterial activity against kanamycin-resistant Staphylococcus aureus AH377 (SCV-49) harboring +1 frameshift mutation at nucleotide 23 in rplF gene after 18 to 24 hrs by Etest strip assay; procedure, shortened: as §1
Staphylococcus aureus [5] = assay: Antibacterial activity against kanamycin-resistant Staphylococcus aureus AH346 (SCV-18) harboring -1 frameshift mutation at nucleotide 238 in rplF gene after 18 to 24 hrs by Etest strip assay; procedure, shortened: as §1
Staphylococcus aureus [6] = assay: Antibacterial activity against kanamycin-resistant and fusidic acid-susceptible Staphylococcus aureus AH287 harboring Ala655Glu mutation in fusA gene after 18 to 24 hrs by Etest strip assay
Procedure, shortened: (§2)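 Etest MIC: a single colony was suspended in 0.9% NaCl to 0.5 McFarland and swabbed over Mueller-Hinton agar. The strip was applied and plates were incubated at 37°C for 18 to 24 h until an SCV lawn grew.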

Staphylococcus aureus [7] = assay: Antibacterial activity against kanamycin-resistant and fusidic acid-susceptible Staphylococcus aureus AH297 harboring Ser660Pro mutation in fusA gene after 18 to 24 hrs by Etest strip assay; procedure, shortened: as §2
Staphylococcus aureus [8] = assay: Antibacterial activity against stationary-phase rifampin-resistant Staphylococcus aureus 8325-4 culture assessed as number of viable colonies at 8 ug/ ml after 48 hrs
Procedure, shortened: (§3)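 Twenty independent stationary-phase overnight LB cultures of the Rifr 8325-4 derivative were made; 108 cells from each were spread on LA with kanamycin at 8, 16 or 24 μg/ml. Plates were incubated 48 h at 37°C so that slow-growing variants could form visible colonies, and Kanr colonies were counted.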

Staphylococcus aureus [9] = assay: Antibacterial activity against stationary-phase rifampin-resistant Staphylococcus aureus 8325-4 culture assessed as number of viable colonies at 16 ug/ ml after 48 hrs; procedure, shortened: as §3
Staphylococcus aureus [10] = assay: Antibacterial activity against stationary-phase rifampin-resistant Staphylococcus aureus 8325-4 culture assessed as number of viable colonies at 24 ug/ ml after 48 hrs; procedure, shortened: as §3

| Structure (SMILES) | fold change (FC) (Staphylococcus aureus [1]) | MIC (Staphylococcus aureus [2]) [µg/mL] | MIC (Staphylococcus aureus [3]) [µg/mL] | MIC (Staphylococcus aureus [4]) [µg/mL] | MIC (Staphylococcus aureus [5]) [µg/mL] | MIC (Staphylococcus aureus [6]) [µg/mL] | MIC (Staphylococcus aureus [7]) [µg/mL] | Activity (Staphylococcus aureus [8]) | Activity (Staphylococcus aureus [9]) | Activity (Staphylococcus aureus [10]) |
| --- | --- | --- | --- | --- | --- | --- | --- | --- | --- | --- |
| CN[C@@H]1[C@H](O[C@H]2[C@H](O[C@H]3[C@H](O)[C@@H](O)[C@H](N=C(N)N)[C@@H](O)[C@@H]3N=C(N)N)O[C@@H](C)[C@]2(O)C=O)O[C@@H](CO)[C@H](O)[C@H]1O [STREPTOMYCIN] | 3 | 8 (≈ 13.8 µM) | 24 (≈ 41.3 µM) | 24 | 24 | 48 (≈ 82.5 µM) | – | – | – | – |
| CC(=O)O[C@H]1C[C@@]2(C)[C@@H](C[C@@H](O)[C@H]3[C@@]4(C)CC[C@@H](O)[C@@H](C)[C@@H]4CC[C@@]32C)/C1=C(\CCC=C(C)C)C(=O)O [FUSIDIC ACID] | 32 | 4 (≈ 7.74 µM) | 256 (≈ 495 µM) | 4 | 8 | 12 (≈ 23.2 µM) | 2 (≈ 3.87 µM) | – | – | – |
| NC[C@H]1O[C@H](O[C@H]2[C@H](O)[C@@H](O[C@H]3O[C@H](CO)[C@@H](O)[C@H](N)[C@H]3O)[C@H](N)C[C@@H]2N)[C@H](O)[C@@H](O)[C@@H]1O [KANAMYCIN] | 3 | 2 (≈ 4.13 µM) | 8 (≈ 16.5 µM) | 6 | 8 | 16 (≈ 33 µM) | 24 (≈ 49.5 µM) | 1000 | 200 | 30 |
